The results in this text go back to ChEMBL document CHEMBL1782029, “Synthesis and biological evaluation of N-substituted benzo[c]phenanthrolines and benzo[c]phenanthrolinones as antiproliferative agents” (Eur J Med Chem, 2011).

Each structure is given as a SMILES string. Activity calls are given as the source filed them. No cut-off for these calls is given here.

One assay has as its system Nucleic Acid. The assay can be described thus: Binding affinity to 265 bp of 3'-end-radio-labelled DNA fragment at 0.5 to 5 uM treated 15 mins before Dnase 1-mediated digestion by footprinting assay. The format is nucleic-acid assay. Put shortly: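 DNase I footprinting. It was equilibrated with compound for 15 min at 37 °C, then digested 3 min with DNase I (0.01 unit/ml) in 20 mM NaCl, 2 mM MgCl2, 2 mM MnCl2, pH 7.3. Samples were lyophilised, denatured at 90 °C and run on an 8% denaturing polyacrylamide gel.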

For assay [1], the target named is DNA topoisomerase 2-alpha (Homo sapiens) (UniProt P11388). The assay can be described thus: Inhibition of human topoisomerase 2 assessed as formation of linear form of supercoiled pUC19 DNA at 50 uM after 45 mins using ethidium bromide staining by agarose gel analysis.
Assay [2] concerns the target T1, DNA topoisomerase 1 (Homo sapiens) (UniProt P11387).
T1 sequence (whole entry): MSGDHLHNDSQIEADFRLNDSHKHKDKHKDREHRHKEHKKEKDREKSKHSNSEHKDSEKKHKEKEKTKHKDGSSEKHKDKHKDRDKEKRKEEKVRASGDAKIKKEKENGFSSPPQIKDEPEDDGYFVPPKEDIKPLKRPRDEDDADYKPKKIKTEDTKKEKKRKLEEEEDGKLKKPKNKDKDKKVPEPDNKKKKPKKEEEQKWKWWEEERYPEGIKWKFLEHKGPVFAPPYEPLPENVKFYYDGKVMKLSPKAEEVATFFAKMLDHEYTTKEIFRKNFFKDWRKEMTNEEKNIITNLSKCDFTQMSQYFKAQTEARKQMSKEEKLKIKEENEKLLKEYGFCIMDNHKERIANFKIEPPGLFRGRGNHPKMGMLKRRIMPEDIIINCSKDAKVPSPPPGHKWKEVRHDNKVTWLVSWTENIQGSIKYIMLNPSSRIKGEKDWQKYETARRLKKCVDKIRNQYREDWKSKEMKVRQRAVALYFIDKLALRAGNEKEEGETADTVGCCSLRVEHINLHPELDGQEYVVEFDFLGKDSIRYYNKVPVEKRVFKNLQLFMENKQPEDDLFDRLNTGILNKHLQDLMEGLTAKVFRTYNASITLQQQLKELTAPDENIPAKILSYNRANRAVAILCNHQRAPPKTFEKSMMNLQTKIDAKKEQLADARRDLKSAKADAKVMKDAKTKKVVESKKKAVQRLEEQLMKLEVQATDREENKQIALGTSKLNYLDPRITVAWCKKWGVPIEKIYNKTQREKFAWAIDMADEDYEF
The assay can be described thus: Inhibition of human recombinant topoisomerase 1-mediated relaxation of supercoiled pUC19 DNA assessed as formation of nicked DNA at 0.1 to 5 uM using ethidium bromide staining by agarose gel electrophoresis. Put shortly:
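Supercoiled pUC19 plasmid (130 ng) was incubated with 4 units of human recombinant Top1 at 37 °C for 45 min in relaxation buffer (50 mM Tris pH 7.8, 50 mM KCl, 10 mM MgCl2, 1 mM DTT, 1 mM EDTA, 1 mM ATP) with increasing compound concentrations. Products were resolved on 1% agarose at room temperature, 2 h at 120 V, then stained with ethidium bromide and imaged under UV.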

Assay [3] deals with Calf thymus DNA. The assay can be described thus: Binding affinity to calf thymus DNA by circular dichroism analysis. The format is nucleic-acid assay. The following applies: Bos taurus. In general terms: CD spectra are sensitive to the conformation of chiral molecules.
In assay [4] the test system is Calf thymus DNA. The assay can be described thus: Binding affinity to calf thymus DNA at 20 uM by UV-vis spectrophotometry analysis. The note with it: Bos taurus. The format is nucleic-acid assay.
Assay [5] deals with HT-29. The assay can be described thus: Cytotoxicity against human HT-29 cells after 72 hrs by MTS assay. It counts as functional, cell-based. The following applies: HT-29, 72 h. In general terms: Tetrazolium dyes change colour on reduction, which living cells bring about.
Assay [6] deals with T1, DNA topoisomerase 1 (Homo sapiens). The assay can be described thus: Inhibition of human recombinant topoisomerase 1 assessed as cleavage of 117-mer DNA fragment at 20 to 50 uM using ethidium bromide staining by agarose gel electrophoresis analysis.
The target is the same in assay [7]. The assay can be described thus: Inhibition of camptothecin-induced poisoning effect of human topoisomerase 1 assessed as suppression of CPT-induced 117 bp DNA cleavage by SDS-PAGE analysis.
The target in assay [8] is DNA topoisomerase 2-alpha (Homo sapiens) (UniProt P11388). The assay can be described thus: Inhibition of human topoisomerase 2 assessed as formation of nicked form of supercoiled pUC19 DNA at 50 uM after 45 mins using ethidium bromide staining by agarose gel analysis.
The test system of assay [9] is HT-29. The assay can be described thus: Cell cycle arrest in human HT-29 cells at G2/M phase at 0.1 to 2.5 uM after 48 hrs using propidium iodide staining by FACS analysis. The format is functional, cell-based. An outline of the steps: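 Exponentially growing HT-29 colon carcinoma cells (300,000 per well) were plated for 24 h, then exposed to 0.1, 1 or 2.5 µM compound for 48 h. Cells were fixed, stained with propidium iodide and analysed by flow cytometry (FACScan).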
Background: A flow cytometer gives signals particle by particle.

One may read the IC50 as the point on the concentration scale where inhibition reaches its midpoint. Higher therefore signals lower potency.

DNA topoisomerase 2-alpha (Homo sapiens), sequence (P11388 whole entry): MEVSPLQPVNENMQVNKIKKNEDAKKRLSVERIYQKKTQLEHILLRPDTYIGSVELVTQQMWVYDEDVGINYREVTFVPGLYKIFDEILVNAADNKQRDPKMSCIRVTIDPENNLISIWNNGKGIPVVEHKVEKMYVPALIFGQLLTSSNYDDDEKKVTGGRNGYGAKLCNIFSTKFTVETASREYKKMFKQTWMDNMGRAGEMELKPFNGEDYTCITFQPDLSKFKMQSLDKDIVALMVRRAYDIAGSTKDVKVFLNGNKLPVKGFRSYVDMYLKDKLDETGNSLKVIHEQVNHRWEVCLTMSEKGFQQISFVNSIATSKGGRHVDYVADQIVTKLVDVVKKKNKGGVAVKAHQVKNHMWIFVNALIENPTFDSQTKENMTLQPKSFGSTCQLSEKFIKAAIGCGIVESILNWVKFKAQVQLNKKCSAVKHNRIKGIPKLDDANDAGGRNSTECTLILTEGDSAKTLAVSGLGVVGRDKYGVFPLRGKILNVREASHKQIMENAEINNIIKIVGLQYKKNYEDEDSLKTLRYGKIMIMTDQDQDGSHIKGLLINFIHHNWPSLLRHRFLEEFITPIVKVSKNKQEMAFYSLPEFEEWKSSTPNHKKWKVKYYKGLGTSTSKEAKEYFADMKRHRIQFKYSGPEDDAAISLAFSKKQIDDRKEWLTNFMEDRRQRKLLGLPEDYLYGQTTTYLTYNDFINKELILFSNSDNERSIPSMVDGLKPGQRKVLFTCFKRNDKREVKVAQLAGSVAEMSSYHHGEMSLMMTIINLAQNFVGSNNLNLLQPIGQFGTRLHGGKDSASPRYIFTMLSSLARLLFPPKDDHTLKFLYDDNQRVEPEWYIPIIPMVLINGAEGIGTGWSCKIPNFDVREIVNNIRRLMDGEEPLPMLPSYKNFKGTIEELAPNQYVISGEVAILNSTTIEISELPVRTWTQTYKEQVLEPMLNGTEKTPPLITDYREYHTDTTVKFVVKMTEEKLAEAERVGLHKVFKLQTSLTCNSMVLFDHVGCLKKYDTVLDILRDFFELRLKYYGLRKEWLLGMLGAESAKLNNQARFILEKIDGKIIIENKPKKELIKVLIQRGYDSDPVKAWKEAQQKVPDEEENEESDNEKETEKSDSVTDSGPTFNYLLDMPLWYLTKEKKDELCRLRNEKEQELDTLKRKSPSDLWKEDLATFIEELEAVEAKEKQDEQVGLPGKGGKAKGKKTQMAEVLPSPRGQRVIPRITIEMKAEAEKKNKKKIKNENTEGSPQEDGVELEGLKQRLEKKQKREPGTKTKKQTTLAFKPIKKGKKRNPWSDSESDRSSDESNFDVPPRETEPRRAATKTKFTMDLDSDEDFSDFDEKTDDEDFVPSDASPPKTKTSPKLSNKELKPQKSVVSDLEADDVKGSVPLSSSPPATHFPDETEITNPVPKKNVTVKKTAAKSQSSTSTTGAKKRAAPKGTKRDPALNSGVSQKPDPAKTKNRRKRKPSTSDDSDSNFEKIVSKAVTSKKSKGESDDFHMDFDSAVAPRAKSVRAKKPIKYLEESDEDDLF

With `CCN(CC)CCCNc1nc2c3cccnc3ccc2c2cc(OC)c(OC)cc12`, the inhibition entry in the assay with Nucleic Acid is “Active”. The inhibition entry in [1], in assay [6] and in assay [8] was “inactive” throughout. Moreover, in assay [2], the “Top1 relaxation inhibition (qualitative call)” value (“Top1 relaxation inhibition” below) was “Active”. The outcome in the assay on Calf thymus DNA [3] and with Calf thymus DNA [4] was Active. For the same compound, the IC50 with HT-29 [5] came to 5770 nM. Moreover, in [7], the inhibition result is “Dose-dependent effect”.
As for `CN(C)CCNc1nc2c3ccncc3ccc2c2cc3c(cc12)OCO3`, the result in the assay with HT-29 [9], with Calf thymus DNA [3] and in the assay on Calf thymus DNA [4] was Active. Moreover, the inhibition entry in the assay with Nucleic Acid was “Active”. Further, the inhibition entry in assay [1], in assay [6] and in assay [8] was “inactive” each time. Also, in [2], the “Top1 relaxation inhibition” value was “Active”. Besides, the IC50 with HT-29 [5] turned out to be 70 nM. Besides, the inhibition entry in assay [7] is “Dose-dependent effect”.
As to `CCN(CC)CCn1c(=O)c2cc3c(cc2c2ccc4cnccc4c21)OCO3`, the outcome in the assay on HT-29 [9], in the assay on Calf thymus DNA [3] and in the assay with Calf thymus DNA [4] was Active. Further, the inhibition result with Nucleic Acid is “Active”. The inhibition entry in assay [1], in assay [6] and in assay [8] was “inactive” in each case. Also, the “Top1 relaxation inhibition” value in [2] was “Active”. This compound also came in with an IC50 with HT-29 [5] of 230 nM. For the same compound, the inhibition result in [7] is “Dose-dependent effect”.
As to `CN(C)CCCn1c(=O)c2cc3c(cc2c2ccc4ncccc4c21)OCO3`, the result with HT-29 [9], in the assay with Calf thymus DNA [3] and in the assay with Calf thymus DNA [4] was Active. Besides, the inhibition entry in the assay on Nucleic Acid is “Active”. Also, the inhibition result in [1], in [6] and in assay [8] was “inactive” each time. Moreover, in assay [2], the “Top1 relaxation inhibition” value is “Active”. For the same compound, 230 nM corresponded to half-maximal inhibition with HT-29 [5] (IC50). For the same compound, the inhibition entry in assay [7] is “Dose-dependent effect”.
As for `COc1cc2c(NCCCN(C)C)nc3c4cccnc4ccc3c2cc1OC`, the inhibition entry with Nucleic Acid was “Active”. In addition, the inhibition result in [1], in [6] and in assay [8] was “inactive” throughout. Further, in assay [2], the “Top1 relaxation inhibition” value was “Active”. Further, the outcome in the assay on Calf thymus DNA [3] and in the assay with Calf thymus DNA [4] was Active. The same compound yielded an IC50 with HT-29 [5] of 3330 nM. Further, the inhibition entry in assay [7] is “Dose-dependent effect”.
As for `CN(C)CCNc1nc2c3cccnc3ccc2c2cc3c(cc12)OCO3`, the result in the assay with HT-29 [9], in the assay with Calf thymus DNA [3] and in the assay on Calf thymus DNA [4] was Active. Moreover, the inhibition result in the assay on Nucleic Acid is “Active”. For the same compound, the inhibition entry in [1], in [6] and in assay [8] was “inactive” in each case. The “Top1 relaxation inhibition” value in assay [2] was “Active”. The compound further registered a 50% inhibitory concentration (IC50) with HT-29 [5] of 110 nM. The inhibition entry in [7] is “Dose-dependent effect”.
For `CN(C)CCCNc1nc2c3ccncc3ccc2c2cc3c(cc12)OCO3`, the inhibition entry (with Nucleic Acid; in assay [1]; in assay [6]; in [8]) was “inactive” throughout. Besides, the “Top1 relaxation inhibition” value in [2] was “Active”. Further, the outcome with Calf thymus DNA [3] and with Calf thymus DNA [4] was Active. Besides, the half-maximal inhibitory concentration (IC50) in the assay on HT-29 [5] came to 7620 nM. For the same compound, in [7], the inhibition result is “Dose-dependent effect”.
Take `COc1cc2c(NCCCN(C)C)nc3c4ccncc4ccc3c2cc1OC`: the inhibition result (in the assay on Nucleic Acid; in assay [1]; in [6]; in assay [8]) was “inactive” throughout. The “Top1 relaxation inhibition” value in assay [2] was “Active”. Also, the result with Calf thymus DNA [3] and in the assay with Calf thymus DNA [4] was Active. Also, the IC50 with HT-29 [5] turned out to be 3140 nM.
In the case of `CN(C)CCn1c(=O)c2cc3c(cc2c2ccc4cnccc4c21)OCO3`, the outcome in the assay on HT-29 [9], with Calf thymus DNA [3] and in the assay on Calf thymus DNA [4] was Active. For the same compound, the inhibition entry in the assay with Nucleic Acid was “Active”. The inhibition result in assay [1], in [6] and in assay [8] was “inactive” throughout. The “Top1 relaxation inhibition” value in [2] is “Active”. Further, 78 nM corresponded to half-maximal inhibition in the assay on HT-29 [5] (IC50). The inhibition result in assay [7] is “Dose-dependent effect”.
Turning to `CN(C)CCCn1c(=O)c2cc3c(cc2c2ccc4cnccc4c21)OCO3`, the outcome with HT-29 [9], in the assay with Calf thymus DNA [3] and in the assay with Calf thymus DNA [4] was Active. Besides, in the assay with Nucleic Acid, the inhibition result is “Active”. The inhibition result in assay [1], in [6] and in assay [8] was “inactive” each time. In addition, the “Top1 relaxation inhibition” value in assay [2] was “Active”. The same compound showed an IC50 in the assay on HT-29 [5] of 240 nM. Besides, in assay [7], the inhibition entry was “Dose-dependent effect”.
As to `CCN(CC)CCCNc1nc2c3ccncc3ccc2c2cc(OC)c(OC)cc12`, the inhibition entry (in the assay with Nucleic Acid; in assay [1]; in assay [6]; in assay [8]) was “inactive” in each case. Moreover, in assay [2], the “Top1 relaxation inhibition” value was “Active”. Further, the result in the assay on Calf thymus DNA [3] and in the assay with Calf thymus DNA [4] was Active. In the assay on HT-29 [5], this compound returned an IC50 of 5470 nM. For the same compound, the inhibition result in [7] is “Dose-dependent effect”.
On to `CN(C)CCn1c(=O)c2cc3c(cc2c2ccc4ncccc4c21)OCO3`, for which the result in the assay with HT-29 [9], with Calf thymus DNA [3] and in the assay with Calf thymus DNA [4] was Active. Moreover, the inhibition entry with Nucleic Acid was “Active”. Further, the inhibition entry in [1], in assay [6] and in [8] was “inactive” throughout. Also, the “Top1 relaxation inhibition” value in assay [2] is “Active”. In addition, half-maximal inhibition with HT-29 [5] (IC50) required 120 nM. In addition, the inhibition entry in assay [7] is “Dose-dependent effect”.
Turning to `CCN(CC)CCn1c(=O)c2cc3c(cc2c2ccc4ncccc4c21)OCO3`, the result in the assay with HT-29 [9], in the assay on Calf thymus DNA [3] and with Calf thymus DNA [4] was Active. Moreover, in the assay with Nucleic Acid, the inhibition result was “Active”. Besides, the inhibition result in assay [1], in assay [6] and in [8] was “inactive” throughout. In addition, the “Top1 relaxation inhibition” value in assay [2] was “Active”. In addition, the IC50 in the assay with HT-29 [5] amounted to 75 nM. The inhibition result in assay [7] is “Dose-dependent effect”.
With `COc1cc2c(NCCN(C)C)nc3c4cccnc4ccc3c2cc1OC`, the inhibition entry with Nucleic Acid was “Active”. Further, the inhibition entry in [1], in assay [6] and in assay [8] was “inactive” in each case. The “Top1 relaxation inhibition” value in [2] is “Active”. In addition, the result in the assay with Calf thymus DNA [3] and with Calf thymus DNA [4] was Active. This compound also returned an IC50 with HT-29 [5] of 970 nM. For the same compound, the inhibition result in [7] was “Dose-dependent effect”.
